The experiment addresses LigAB (Sphingobium sp. SYK-6, UniProt P22635+P22636). The experiment is described as follows: inhibition of PCA dioxygenation, O2 consumption, Clark-type electrode. The experiment is classed as biochemical. To be noted: read-out: % inhibition ^b. The method in brief:
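Anaerobically purified LigAB (His-tag removed) started the reaction at 3–7 nM final. Reactions ran in air-saturated 50 mM Tris pH 7.5 at 25 °C with 500 μM PCA plus 1 mM test compound, read by O2 consumption. Percent inhibition came from comparing rates with those of PCA-only assays run directly before and after.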

Our source for the inhibition values is article PMC3926093 (Biochemistry, 2013).

LigAB, sequence (P22635 whole entry): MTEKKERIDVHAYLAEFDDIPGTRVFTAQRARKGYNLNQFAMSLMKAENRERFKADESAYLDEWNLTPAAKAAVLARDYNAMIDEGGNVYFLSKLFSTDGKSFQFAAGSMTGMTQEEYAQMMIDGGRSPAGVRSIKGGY
LigAB, sequence (P22636 whole entry): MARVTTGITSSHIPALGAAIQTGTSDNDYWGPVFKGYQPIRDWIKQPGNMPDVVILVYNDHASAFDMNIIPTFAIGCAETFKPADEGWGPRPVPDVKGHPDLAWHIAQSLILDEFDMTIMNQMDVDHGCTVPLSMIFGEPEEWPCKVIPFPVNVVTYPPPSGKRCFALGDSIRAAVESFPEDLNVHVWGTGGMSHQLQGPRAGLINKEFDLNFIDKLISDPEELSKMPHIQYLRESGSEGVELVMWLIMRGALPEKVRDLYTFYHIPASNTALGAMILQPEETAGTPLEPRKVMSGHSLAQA

As for `Cc1ccc(O)c(O)c1` [4-methylcatechol], the inhibition at 1000 µM was determined as 28%. The figure for `O=[N+]([O-])c1ccc(O)c(O)c1` [4-nitrocatechol] is 31%.

Usually inhibition stands for the change of the read-out against control, counted positive when it falls.
